CHOP UPR activ: activators of apoptotic arm of unfolded protein response (CHOP). CHO-CHOP luciferase reporter, UPR activation, luminescence; percent of tunicamycin response over DMSO baseline. activation, % at 10 µM. 330,000 compounds, 0.34% hits. AID 449763;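 active = at 10 µM dose, activation of 40% or more, normalized to positive control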;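 note: 100% = tunicamycin at 10 µg/mL and 0% = DMSO alone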
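System: CHO CHOP reporter cells. Amount: 500 cells per well. Buffer or medium: F12 medium, 10% FBS. Compound dosing: one dose, 10 µM in 0.5% DMSO. Incubation: 6 h compound exposure at 37 °C after overnight seeding. Technique: Steady-Glo luciferase luminescence. Benchmarks: tunicamycin and DMSO controls.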
PvdQ inh: blocks Pseudomonas aeruginosa PvdQ acylase activity; purified PvdQ acylase, fluorescence plate reader; inhibition, % at 10 µM; 340,000 compounds, 0.063% hits; in the data active = inhibition above about 30%, passing the limit was not always enough;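 note: 0% = vehicle neutral wells and 100% = reference inhibitor wells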
CHOP inhibitor: CHOP inhibition in unfolded protein response | CHO-K1 CHOP-promoter luciferase, tunicamycin-induced, 15-18 h | inhibition, % at 10 µM | 220,000 compounds, 3.8% hits;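 active = compounds that reduced the stress-induced luciferase reporter signal by more than about 70% of percent inhibition, limit read from the data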;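 note: 0% = tunicamycin plus vehicle and 100% = wells without tunicamycin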
UPR XBP1 act: activators of adaptive arm of unfolded protein response (XBP1) | activation, % at 20 µM | 330,000 compounds, 0.33% hits | CHO-XBP1 luciferase reporter, IRE1-XBP1 UPR activation, luminescence; percent of tunicamycin response, DMSO as zero;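 active = versus positive control, 20 µM dose yields 30% or more activation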;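 note: 100% = tunicamycin at 10 µg/mL and 0% = DMSO only wells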
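Test system: CHO-XBP1 luciferase reporter cells | Buffer or medium: Serum-containing F12 medium, 10% FBS | Schedule: 6 h compound exposure at 37 °C, 5% CO2 | Detection: Steady-Glo luciferase glow luminescence, 10 min after reagent addition | Read-out basis: Activation, % of tunicamycin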
UPR XBP1 confirm: confirmation of adaptive unfolded protein response (XBP1) activators. shares compounds with UPR XBP1 act. CHO-XBP1 IRE1-XBP1 luciferase reporter, luminescence. activation, % at 20 µM. 1,000 compounds, 63% hits;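 active = reporter signal at least 30% of the positive control's activation in two or more of four replicate wells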;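 note: plate controls were DMSO negative control for no effect and tunicamycin 10 µg/mL positive control for full effect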
* = called active by the depositor; nt = no result shown. Shown is part of a subset that was picked to be rich in hits.

SMILES | CHOP UPR activ | PvdQ inh | CHOP inhibitor | UPR XBP1 act | UPR XBP1 confirm
COc1cnc(-c2ccccn2)nc1Sc1ccc(Cl)cc1 | 8 | -6 | 30 | 32* | 8
c1ccc(C2NCCn3cccc32)cc1 (centres undefined) | 3 | -8 | 14 | 49* | 0
COC(=O)c1ccc2c(=O)n(CC3CCCO3)c(SCC(=O)Nc3ccccc3Cl)nc2c1 (centres undefined) | 5 | -11 | 45 | 35* | 7
Cc1ccc(S(=O)(=O)c2c(C)nn(C(C)(C)C)c2OC(=O)c2ccco2)cc1 | 3 | -2 | 22 | -4 | nt
COc1ccc(S(=O)(=O)N2c3cc(Cl)ccc3Oc3nc4ccccc4nc32)cc1 | 2 | 13 | nt | 39* | 31*
CCC(=O)N(Cc1ccco1)c1nc(-c2ccc(OC)cc2)cs1 | 2 | -6 | 0 | 7 | nt
Cc1cc(C)c2c(c1)/C(=N/Nc1ccc(S(N)(=O)=O)cc1[N+](=O)[O-])CCC2 | 16 | 4 | 16 | 76* | 50*
CC(=O)Oc1ccc(-c2ccc(C(=O)OCC(=O)N(C)CC(=O)Nc3ccccc3Cl)cc2)cc1 | 7 | -5 | nt | 123* | 137*
Cc1ccc(C(=O)N/N=C/c2ccc(-c3cccc(C(F)(F)F)c3)o2)cn1 | 3 | 4 | 20 | 10 | nt
C[C@]12CCC3C(CC[C@H]4CCCC[C@]34C)C1CC[C@@]2(O)CNCCO (some centres undefined) | 4 | 26 | nt | 33* | 2
c1ccc(-c2ccc(C3=Nn4c(nnc4-c4cc(-c5ccccc5)n[nH]4)SC3)cc2)cc1 | 5 | -8 | -32 | 64* | 23
Cc1cc(-c2c(C)[nH]n(-c3ccccc3)c2=O)n[nH]1 | 0 | 1 | -29 | 2 | nt
Cc1c(Cl)cccc1Nc1nc(NCCO)c2ccccc2n1 | 9 | -4 | nt | 75* | 58*
CCCCCn1c(CN2CCN(c3cccc(Cl)c3)CC2)nc2c1c(=O)[nH]c(=O)n2C | 2 | -11 | 65 | 4 | nt
CCC(=O)Nc1cccc(C(=O)/C=C/c2ccc(F)cc2)c1 | 9 | 9 | -185 | 35* | 53*
Cc1cc(C)cc(NC(=O)Cn2c(SCc3cc(C)ccc3C)nc3ccncc32)c1 | nt | nt | -9 | nt | nt
COc1ccc(-c2coc3cc4oc(=O)c5ccccc5c4cc23)cc1F | 1 | 15 | 5 | 64* | 23
Cc1cccc(NCc2ccccc2OCc2ccccc2F)c1 | 1 | -12 | 47 | -1 | nt
Cc1ccc(-c2nnn(CC(=O)N(CC3CCCO3)C(C(=O)NC3CCCC3)c3ccc(O)cc3)n2)o1 (centres undefined) | 1 | 6 | 3 | -2 | nt
O=C(Nc1ccc(Cl)cc1Cl)NC1CCCC1 | 4 | 14 | -6 | 1 | nt
CC(=O)Nc1ccc(NC(=O)COC(=O)CCCc2c[nH]c3ccccc23)cc1 | 5 | 23 | nt | -1 | nt
C=CCOC(=O)C1=C[C@@H](c2ccc(Br)cc2)C[C@@H](OCc2ccc(CO)cc2)O1 | 0 | -3 | 22 | 0 | nt
COc1ccc(C(=O)/C=C/c2ccc(O)cc2)c(O)c1C/C=C(\C)CCC=C(C)C | 11 | 8 | nt | 83* | 31*
O=C1Nc2ccccc2/C1=C/c1ccc([N+](=O)[O-])cc1 | 13 | 2 | nt | 75* | 76*
O=Cc1cc2ccccc2nc1SCc1ccc(Cl)cc1 | 10 | 0 | 56 | 43* | 43*
SMILES | CHOP UPR activ | PvdQ inh | CHOP inhibitor | UPR XBP1 act | UPR XBP1 confirm
Cc1cc(-n2c(SCC(=O)Nc3ccc(F)c(F)c3)nc3n[nH]c(C)c3c2=N)ccc1Cl | 10 | -13 | nt | 34* | 60*
CC1(C)CC[C@@]23CC[C@]4(C)[C@@](OC2=O)(C3C1)[C@H]1O[C@H]1C1[C@@]2(C)CC[C@H](O)C(C)(C)C2CC[C@]14C (some centres undefined) | 0 | nt | nt | 50* | 46*
O=C(NC(=Nc1nc2ccccc2o1)NC(=O)c1ccccc1)c1ccccc1 | 12 | -6 | 61 | 32* | 29
COc1ccc(-c2nn(-c3ccccc3)cc2/C=C/C(=O)OCC(=O)Nc2cccc(C#N)c2)cc1 | 15 | -14 | 3 | 66* | 97*
COc1cc([N+](=O)[O-])ccc1NC(=S)NNC(=O)c1ccc2c(c1)OCO2 | -1 | 1 | nt | 30* | 0
COc1ccc(/C=N/NC(=O)c2cccc([N+](=O)[O-])c2)c2ccccc12 | 2 | -4 | nt | 77* | 34*
Cc1ccc(Sc2c(O)c3ccccc3n(C)c2=O)cc1 | nt | -4 | -31 | nt | nt
C[C@@H](NC(=O)[C@@H]1Cc2ccccc2CN1)C(=O)NCC1CCCO1 (some centres undefined) | 2 | 11 | nt | 0 | nt
O=C(O)CCCC(=O)N1CCCC1 | 0 | 4 | 16 | 0 | nt
Cc1cc(C)c2c(c1)SC1=NC(c3ccccc3)(C(F)(F)F)NC(=O)N12 (centres undefined) | 38 | 7 | 94* | 46* | 22
O=c1cc(-c2c(F)c(F)c(F)c(F)c2F)oc2ccccc12 | 3 | -1 | 29 | 5 | nt
COC(=O)c1ccc(NC(=S)N2CCN(CCO)CC2)cc1 | 4 | -12 | nt | 0 | nt
Cc1ccc(NC(=O)c2cc(S(=O)(=O)N(C)C)ccc2N2CCCC2)cc1S(=O)(=O)N(C)C | 11 | -9 | nt | 53* | 67*
Cc1nc(N2CCN(C(=O)c3cnccn3)CC2)c2c3c(sc2n1)CC(C(C)(C)C)CC3 (centres undefined) | 8 | -2 | nt | 34* | 0
CC(=O)NC(c1ccco1)c1ccc2cccnc2c1O (centres undefined) | -3 | 0 | nt | 32* | -1
O=c1ccc(=O)n(CCc2ccccn2)[nH]1 | nt | -1 | nt | nt | nt
Cc1[nH][nH]c(=O)c1C=NCc1cccc(C(F)(F)F)c1 | 0 | -12 | 13 | -1 | nt
CN(C)C(=O)CCc1ccc2c3c([nH]c2c1)[C@]1(CCc2ccccc2)[C@@H](C(=O)N2CCCCC2)C[C@H](CC(=O)NCc2ccco2)C(=O)N1CC3 | 40 | -20 | nt | 33* | 2
Cc1cccc(C(=O)N(c2ccccn2)C(C)c2ccco2)c1 (centres undefined) | 1 | -5 | -4 | 1 | nt
CCn1c(/C=C/c2ccc(O)c(O)c2)nc2ccccc2c1=O | 37 | 4 | nt | 37* | 21
CCOC(=O)c1c(-c2ccc(C)o2)csc1NC(=O)CN1CCCCC1 | 1 | -8 | 35 | -2 | nt
Cc1ccc(NC(=O)CSc2ccccc2NC(=O)c2cccc(Cl)c2)cc1Cl | 7 | -10 | 57 | 36* | 18
COc1ccc(/C=N\NC(=O)c2cc(O)c(O)c(O)c2)cc1COc1ccc(C(=O)OCC(C)C)cc1 | 5 | -12 | nt | 41* | 25
COc1ccccc1N(CC(O)COc1ccccc1C)S(=O)(=O)c1ccccc1 (centres undefined) | 3 | 6 | 25 | 1 | nt
Cc1cccc(OCC(=O)N/N=C/c2ccc3c(c2)OCO3)c1 | 1 | -8 | 14 | 2 | nt

From PubChem
